Compound activity: PubChem, Broad Institute
An excerpt weighted towards active compounds, which were near 2.9% of everything screened.
DENV2 CPE – DENV2-induced cell death inhibition; DENV2-infected cells, cytopathic effect rescue, plate reader; CPE inhibition, % at 9.99 µM; 1.7% of 350,000 active; AID 651640; in the data active means CPE inhibition above about 20%, passing the limit was not always enough; inconclusive means no clear call, values can overlap the other calls; tested in BHK-21 cells
ERAP1 inh – inhibitors of human ERAP1 aminopeptidase. Q9NZ08. recombinant ERAP1, Leu-AMC fluorescence, 60 min. inhibition, % at 10.7 µM. 0.15% of 340,000 active. AID 652197;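 active means mean replicate inhibition of at least 30%, or all replicates individually reaching that 30% level; inactive means mean below 30% and not every replicate reaching it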
Target sequence (Q9NZ08 whole entry, looked up): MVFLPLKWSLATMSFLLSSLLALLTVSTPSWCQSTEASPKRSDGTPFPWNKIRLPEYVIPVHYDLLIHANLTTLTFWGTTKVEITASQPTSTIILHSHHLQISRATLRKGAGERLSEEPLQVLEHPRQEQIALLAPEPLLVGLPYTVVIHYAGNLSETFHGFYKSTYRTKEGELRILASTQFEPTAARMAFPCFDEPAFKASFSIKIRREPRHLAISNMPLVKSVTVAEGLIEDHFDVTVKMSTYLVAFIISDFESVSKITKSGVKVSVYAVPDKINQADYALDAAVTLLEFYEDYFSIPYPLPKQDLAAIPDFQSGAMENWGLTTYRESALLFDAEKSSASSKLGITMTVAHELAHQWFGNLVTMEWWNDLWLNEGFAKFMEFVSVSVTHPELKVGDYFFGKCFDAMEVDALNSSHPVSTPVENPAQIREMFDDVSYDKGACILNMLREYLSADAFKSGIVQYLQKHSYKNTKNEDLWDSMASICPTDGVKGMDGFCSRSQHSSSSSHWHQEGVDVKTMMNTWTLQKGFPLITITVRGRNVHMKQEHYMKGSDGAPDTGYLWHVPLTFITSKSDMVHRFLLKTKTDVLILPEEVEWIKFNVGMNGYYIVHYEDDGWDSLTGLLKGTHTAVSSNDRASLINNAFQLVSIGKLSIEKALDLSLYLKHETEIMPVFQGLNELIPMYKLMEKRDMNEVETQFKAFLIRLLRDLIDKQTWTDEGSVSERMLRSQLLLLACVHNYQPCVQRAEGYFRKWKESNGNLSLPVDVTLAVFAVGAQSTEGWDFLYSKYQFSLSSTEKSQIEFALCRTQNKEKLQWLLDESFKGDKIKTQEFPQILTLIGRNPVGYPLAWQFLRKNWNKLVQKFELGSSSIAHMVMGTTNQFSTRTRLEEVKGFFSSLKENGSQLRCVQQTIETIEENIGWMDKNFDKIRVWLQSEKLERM
CAL PDZ FP-1 – human CAL PDZ-peptide interaction inhibition | 0.02% of 330,000 active | inhibition, % at 20 µM | Q9HD26 | purified CAL PDZ, TMR-peptide fluorescence polarization, 1 h | AID 504414;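 active means highest replicate inhibition of at least 40%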
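material = purified tagged CAL PDZ domain construct (CerCALP) | buffer or medium = sodium phosphate/NaCl buffer pH 7.4 with TCEP, IgG, Thesit | reagent = TMR-labelled reporter peptide T*-PRC34 bound in PDZ groove | incubation = 1 h room-temperature incubation prior to read | measured by = fluorescence polarization (mP) | evaluation = percent inhibition from loss of millipolarization | control set = unlabelled peptide and DMSO controls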
CAL PDZ FP-2 – CAL PDZ (human) peptide binding inhibition. 0.92% of 300,000 active. inhibition, % at 24.9 µM. AID 602252. purified CAL PDZ, TMR-peptide fluorescence polarization, 1 h;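 active means mean inhibition of at least 30% with at least half of replicates also reaching 30%; inconclusive means no clear call, values can overlap the other calls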
SIRT5 inh – blocks human SIRT5 desuccinylation of peptide; 1.1% of 330,000 active; Purified SirT5, succinyl-peptide AMC, trypsin-coupled fluorescence; inhibition, % at 15 µM; AID 652115; in the data active means inhibition above about 15%; inconclusive means no clear call, values can overlap the other calls
S100A4 MyoIIA – blocks human S100A4 binding to myosin IIA peptide. P26447. 0.14% of 360,000 active. inhibition, % at 10.7 µM. AID 652163. S100A4/TAMRA-MyoIIA peptide fluorescence polarization;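 active means mean inhibition of at least 70% across replicates, with every replicate also reaching that level; inconclusive means mean inhibition reaches 70% but some replicates fall short; inactive means mean inhibition below 70%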
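Test system: S100A4 monomer protein; Medium: HEPES pH 7.2 with CaCl2, KCl, NaCl, DTT, Triton; Probe or stimulus: TAMRA-labelled myosin IIA heavy-chain peptide probe, 5 nM; Doses: one dose per compound; Times: polarization read 5 min after assay mix addition, stable 5–60 min; Benchmarks: neutral control DMSO, positive control TFP.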
Numbers stand for hits; - = inactive; ? = inconclusive; . = no result shown; ! = not confirmed by another sample.

SMILES	DENV2 CPE	ERAP1 inh	CAL PDZ FP-1	CAL PDZ FP-2	SIRT5 inh	S100A4 MyoIIA
CNC(=O)c1c(C)nc(SCC(=O)NCc2ccc(OC)cc2)c(C#N)c1-c1ccco1	.	.	-	54.8	.	.
CCCCCCC(=O)O	58	-	-	-	-	-
Cn1c(C(=O)N2CCN(c3ccccc3)CC2)cc2cc(Cl)ccc21	-	-	-	74	-	-
C[C@H]1CN([C@@H](C)CO)C(=O)c2cc(-c3ccccc3F)cnc2O[C@@H]1CN(C)Cc1ccc(F)cc1	-	-	.	.	-	-
CCC(=O)c1cn(CC(=O)Nc2cccc(C)c2)c2ccccc12	69	-	-	-	-	-
COCC(=O)N(C)C[C@@H]1Oc2ncc(C#CC(C)(C)O)cc2C(=O)N([C@@H](C)CO)C[C@H]1C	-	-	.	.	-	-
CO[C@H]1CN(C)C(=O)c2ccc(NC(=O)C3CCOCC3)cc2OC[C@@H](C)NC[C@@H]1C	-	-	.	.	-	-
COc1ccc(S(=O)(=O)Nc2ccc3c(c2)C(=O)N([C@H](C)CO)C[C@H](C)[C@H](CN(C)Cc2ccc(C(F)(F)F)cc2)OCCCC[C@H](C)O3)cc1	-	-	.	.	39	-
COCCNC(=S)N(CCO)Cc1cc2cc3c(cc2[nH]c1=O)OCO3	-	-	.	82	-	-
NC(c1csc(Nc2cc(Oc3ccccc3)ncn2)n1)C1CCCCC1 (stereo unspecified)	-	-	.	.	.	-
Cc1cc(C(=O)Nc2ccc3ccccc3c2)c(C)o1	-	-	-	41	-	-
C[C@H]1CN([C@@H](C)CO)C(=O)Cc2cc(NC(=O)CCCCCC(=O)Nc3ccccc3N)ccc2O[C@H]1CN(C)Cc1ccc(C(F)(F)F)cc1	80	-	.	.	-	-
O=C(CCc1c[nH]c2ccccc12)Nc1ccc(S(=O)(=O)Nc2ncccn2)cc1	-	-	-	33	-	-
O=C(NCC[C@@H]1CC[C@@H](NS(=O)(=O)c2ccc(Cl)cc2)[C@@H](CO)O1)Nc1ccc(F)cc1	33	-	.	.	-	-
COc1ccc(S(=O)(=O)N(C)C[C@H]2Oc3ccc(NC(=O)CCCN(C)C)cc3CC(=O)N([C@@H](C)CO)C[C@H]2C)cc1	.	-	.	.	-	-
Cc1noc(C)c1S(=O)(=O)N(C)C[C@H]1Oc2ccc(NS(C)(=O)=O)cc2CC(=O)N([C@H](C)CO)C[C@H]1C	-	-	.	.	-	-
COc1ccc(S(=O)(=O)Nc2ccc3c(c2)C(=O)N([C@H](C)CO)C[C@@H](C)[C@@H](CN(C)Cc2ccc(C(=O)O)cc2)O3)cc1	-	-	.	.	-	-
COc1ccccc1/C=N/NC(=O)COCC(=O)N/N=C/c1ccccc1OC	-	-	-	-	19	-
COC(=O)c1ccc(C(=O)Nc2ccc3nc(-c4cccnc4)[nH]c3c2)cc1	.	.	-	-	.	.
CCNc1ccc(C(=O)NN=C2CCCC2)cc1[N+](=O)[O-]	-	-	-	32	-	-
C[C@H](O)C#Cc1ccc2c(c1)O[C@@H](CN(C)Cc1ccc(-c3ccccc3)cc1)[C@@H](C)CN([C@@H](C)CO)S2(=O)=O	-	-	.	.	30	-
CC(C)[C@H](NC(=O)[C@H](CCCN=C(N)N)NC(=O)NC(Cc1ccccc1)C(=O)O)C(=O)NC(C=O)CCCN=C(N)N (stereo partly specified)	-	35	-	-	46	-
C[C@H]1CN([C@@H](C)CO)S(=O)(=O)c2ccc(Br)cc2O[C@H]1CN(C)S(=O)(=O)c1ccccc1F	-	-	.	.	-	-
N=C1/C(=C\c2ccc(SCc3ccccc3)o2)C(=O)N=C2SC(CC(=O)N3CCOCC3)=NN12	-	.	-	-	-	-
C/C=C/c1ccc2c(c1)O[C@H](CN(C)C(=O)c1ccccn1)[C@H](C)CN([C@@H](C)CO)S2(=O)=O	-	-	.	.	-	-
SMILES	DENV2 CPE	ERAP1 inh	CAL PDZ FP-1	CAL PDZ FP-2	SIRT5 inh	S100A4 MyoIIA
CC(C)NC(=O)N(C)C[C@H]1OCc2cn(nn2)CCCC(=O)N([C@H](C)CO)C[C@@H]1C	-	-	.	.	-	-
COCC#Cc1ccc([C@H]2[C@H]3CN(S(=O)(=O)c4ccc(OC)cc4)CCCCN3[C@H]2CO)cc1	45	-	.	.	-	-
C[C@@H]1CCCCO[C@@H](CN(C)C(=O)CCCN(C)C)[C@@H](C)CN([C@H](C)CO)C(=O)c2cc(NS(=O)(=O)c3ccccc3)ccc2O1	-	-	.	.	19	-
C[C@H](CO)N1C[C@H](C)[C@@H](CN(C)C(=O)Nc2ccccc2)Oc2ccc(NC(=O)c3ccncc3)cc2C1=O	-	65!	-	-	-	-
C[C@@H]1CCCCO[C@H](CN(C)C(=O)Cc2ccccc2)[C@@H](C)CN([C@H](C)CO)C(=O)c2cc(NC(=O)Cc3ccccc3)ccc2O1	-	-	.	.	-	-
CCCCn1c(N)c(N(CC(C)C)C(=O)CSCc2ccc(Cl)c(Cl)c2)c(=O)[nH]c1=O	-	-	-	-	17.2	-
COc1ccc2c3c(n(C)c2c1)[C@H](CO)N(S(=O)(=O)c1cn(C)cn1)CC31CCN(C)CC1	32	-	.	.	-	-
C[C@@H]1CN([C@@H](C)CO)C(=O)CCCn2cc(nn2)CO[C@H]1CN(C)C(=O)Nc1cccc2ccccc12	91!	-	.	.	-	-
CCCCC[C@@H]1C=C(C(=O)O)[C@H](c2ccc3c(c2)OCO3)N1S(=O)(=O)c1ccc(C)cc1	31	-	-	-	-	-
O=C(Cn1nc(-c2ccc(Cl)cc2)ccc1=O)NCC1COCCO1 (stereo unspecified)	-	-	-	-	18	-
CCOc1ccc(S(=O)(=O)Nc2cccc(C)c2)c2cccnc12	-	-	-	-	18	-
CN(C)C(=O)[C@H]1[C@H](CO)[C@H]2Cn3c(ccc(-c4cccnc4)c3=O)[C@@H]1N2C(=O)NC1CCCC1	?	-	.	.	-	-
CC1CN(CCOc2ccc([N+](=O)[O-])cc2)CC(C)O1 (stereo unspecified)	.	.	-	-	.	.
COc1ccc2c3c([nH]c2c1)[C@@H](CO)N(C(=O)c1cnccn1)CC31CN(S(C)(=O)=O)C1	-	-	.	.	-	-
CCN1[C@H](C(=O)NCCc2cn(C)cn2)[C@@H](CO)[C@@H]2Cn3c(ccc(-c4ccncc4)c3=O)[C@@H]21	-	-	.	.	-	-
N#Cc1ccc(-c2ccc([C@H]3[C@H](CO)N4C(=O)CN(C(=O)C5CC5)C[C@@H]34)cc2)cc1	-	38	.	.	-	?
COc1ccc(S(=O)(=O)N(C)C[C@H]2Oc3ccc(NC(=O)CCCCCC(=O)Nc4ccccc4N)cc3C(=O)N([C@H](C)CO)C[C@H]2C)cc1	-	-	.	.	.	-
COC(=O)C[C@H]1CC[C@H]2[C@@H](COc3ccc(NS(=O)(=O)c4ccccc4F)cc3C(=O)N2C)O1	-	-	.	.	-	-
C/C=C/c1ccc([C@H]2[C@@H](CO)N(C(=O)C3CC3)C23CN(C(=O)NC(C)C)C3)cc1	105.0	-	.	.	-	-
O=C(Cc1ccccn1)NCC[C@H]1CC[C@H](NS(=O)(=O)c2ccccc2)[C@H](CO)O1	-	-	.	.	16	-
COC(=O)c1cc(S(=O)(=O)NCc2ccccc2)c[nH]1	-	-	-	.	-	-
